Measurements from ChEMBL document CHEMBL3271964, “Synthesis and biological activity of new 2-nitroimidazole derivatives” (J Med Chem, 1978).
Values after ≈ are worked out from the molar mass of the structure shown. Active and inactive are the calls of the source.

Key:
[1] = system: Staphylococcus aureus; experiment: Antimicrobial activity against Staphylococcus aureus Tour by microtitre method; assay type: functional
[2] = system: Streptococcus pyogenes; experiment: Antimicrobial activity against Streptococcus pyogenes C 203 by microtitre method; assay type: functional
[3] = system: Clostridium perfringens; experiment: Antimicrobial activity against Clostridium perfringens ISS 30543 by broth dilution method; assay type: functional
[4] = system: Mycoplasmoides gallisepticum; experiment: Antimicrobial activity against Mycoplasma gallisepticum S6 Weybridge by broth dilution method; assay type: functional
[5] = system: Trichomonas vaginalis; experiment: Antimicrobial activity against Trichomonas vaginalis by broth dilution method; assay type: functional
[6] = system: Trichomonas vaginalis; experiment: Antimicrobial activity against Trichomonas vaginalis infected in po dosed mouse; assay type: functional
Procedure, shortened: (§1)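 Mice infected subcutaneously, then dosed orally. Vehicle depended on compound: suspension in aqueous 0.75% sodium carboxymethylcellulose, DMF-H₂O, DMF-phosphate buffer pH 7.38, or water. ED₅₀ determined, with metronidazole run in parallel. The relative value is ED₅₀ (test) / ED₅₀ (metronidazole).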

[7] = system: Trichomonas vaginalis; experiment: Antimicrobial activity against Trichomonas vaginalis infected in po dosed mouse relative to metronidazole; assay type: functional; procedure, shortened: as §1
[8] = Acute toxicity in po dosed mouse; assay type: organism-based; conditions: in vivo
Procedure, shortened: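 Acute toxicity in mice by the oral route. Compounds were given as suspensions in aqueous 0.5% Methocel 90-HG.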

[9] = Therapeutic index, ratio of LD50 for po dosed mouse to ED50 for Trichomonas vaginalis infected in po dosed mouse; assay type: organism-based; conditions: in vivo, read-out: Ratio LD50/ED50
Procedure, shortened: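 Ratio of two mouse values, both dosed orally. The LD50 comes from acute toxicity, with compounds suspended in aqueous 0.5% Methocel 90-HG. The ED50 comes from subcutaneous T. vaginalis infection treated orally. The ED50 vehicle varied by compound: suspension in aqueous 0.75% sodium carboxymethylcellulose, DMF-H2O, DMF-phosphate buffer pH 7.38, or H2O.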

[10] = Solubility of the compound in water; assay type: physicochemical; conditions: buffer
[11] = system: Mus musculus; experiment: Toxicity in CF1 mouse assessed as change in sleeping time at 1 mg/kg, po administered 30 mins prior to hexobarbital sodium challenge relative to vehicle-treated control; assay type: organism-based; set-up: dose 1 mg/kg, route oral; conditions: in vivo, 0.5 h
[12] = system: Rattus norvegicus; experiment: Inhibition of carrageenan-induced edema in rat; assay type: functional, organism-based
[13] = system: Rattus norvegicus; experiment: Effect on pressor response in conscious normotensive rat up to 50 mg/kg; assay type: functional, organism-based; set-up: dose 50 mg/kg
[14] = system: Mus musculus; experiment: Toxicity in CF1 mouse assessed as reduction in curiosity at 60 to 600 mg/kg, po by Irwin test; assay type: organism-based; set-up: dose 60-600 mg/kg, route oral; conditions: in vivo
Procedure, shortened: (§2)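 Irwin observational method in male CF1 mice (19–22 g). Oral dosing of a suspension in 0.5% Methocel 90-HG at 10 mL/kg, up to 600 mg/kg; controls received saline. Directly observable behavioural and autonomic changes were scored, with the threshold dose for onset recorded.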

[15] = system: Mus musculus; experiment: Toxicity in CF1 mouse assessed as reduction in spontaneous activity at 60 to 600 mg/kg, po by Irwin test; assay type: organism-based; set-up: dose 60-600 mg/kg, route oral; conditions: in vivo; procedure, shortened: as §2
[16] = system: Mus musculus; experiment: Toxicity in CF1 mouse assessed as reduction in opening of eyelid at 60 to 600 mg/kg, po by Irwin test; assay type: organism-based; set-up: dose 60-600 mg/kg, route oral; conditions: in vivo; procedure, shortened: as §2
[17] = system: Mus musculus; experiment: Toxicity in CF1 mouse assessed as reduction in body tone at 60 to 600 mg/kg, po by Irwin test; assay type: organism-based; set-up: dose 60-600 mg/kg, route oral; conditions: in vivo; procedure, shortened: as §2
[18] = system: Mus musculus; experiment: Toxicity in CF1 mouse assessed as reduction in heart rate at 60 to 600 mg/kg, po by Irwin test; assay type: organism-based; set-up: dose 60-600 mg/kg, route oral; conditions: in vivo; procedure, shortened: as §2
[19] = system: Mus musculus; experiment: Toxicity in CF1 mouse assessed as reduction in respiratory rate at 60 to 600 mg/kg, po by Irwin test; assay type: organism-based; set-up: dose 60-600 mg/kg, route oral; conditions: in vivo; procedure, shortened: as §2
[20] = system: Mus musculus; experiment: Toxicity in CF1 mouse assessed as change in sleeping time at 250 mg/kg, po administered 30 mins prior to hexobarbital sodium challenge relative to vehicle-treated control; assay type: organism-based; set-up: dose 250 mg/kg, route oral; conditions: in vivo, 0.5 h
Procedure, shortened: (§3)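 Male CF1 mice (19–22 g), groups of 30, given oral doses as a 0.5% Methocel 90-HG suspension at 10 mL/kg; saline controls (90 animals). Hexobarbital sodium 75 mg/kg ip given 30 min later, at 25–26 °C. Sleeping time given as mean ± SE and as % change vs controls; Dunnett's t test.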

[21] = system: Mus musculus; experiment: Toxicity in CF1 mouse assessed as change in sleeping time at 500 mg/kg, po administered 30 mins prior to hexobarbital sodium challenge relative to vehicle-treated control; assay type: organism-based; set-up: dose 500 mg/kg, route oral; conditions: in vivo, 0.5 h; procedure, shortened: as §3
[22] = system: Mus musculus; experiment: Inhibition of strychine sulfate/pentetrazole-induced death in CF1 mouse at 250 to 500 mg/kg, po administered 60 mins prior to strychine sulfate/pentetrazole challenge; assay type: functional, organism-based
[23] = system: Mus musculus; experiment: Toxicity in CF1 mouse assessed as ataxia at 60 to 600 mg/kg, po by Irwin test; assay type: organism-based; set-up: dose 60-600 mg/kg, route oral; conditions: in vivo; procedure, shortened: as §2
[24] = system: Mus musculus; experiment: Toxicity in CF1 mouse assessed as cyanosis at 60 to 600 mg/kg, po by Irwin test; assay type: organism-based; set-up: dose 60-600 mg/kg, route oral; conditions: in vivo; procedure, shortened: as §2

Structure (SMILES)	MIC [1] [µg/mL]	MIC [2] [µg/mL]	MIC [3] [µg/mL]	MIC [4] [µg/mL]	MIC [5] [µg/mL]	ED50 [6] [mg/kg]	Ratio ED50 [7]	selectivity ratio [9]	also measured
Cn1c(C(C)(C)OC(N)=O)cnc1[N+](=O)[O-]	> 100	100 (≈ 438 µM)	10 (≈ 43.8 µM)	> 100	10 (≈ 43.8 µM)	5.74	0.4	156	LD50 [8]: 900 mg/kg
Cn1c(C(C)(C)O)cnc1[N+](=O)[O-]	100 (≈ 540 µM)	> 300	25 (≈ 135 µM)	40 (≈ 216 µM)	25 (≈ 135 µM)	1.65	0.28	423	–
CS(=O)(=O)[O-].Cn1c(C(C)(C)[n+]2ccccc2)cnc1[N+](=O)[O-]	> 100	> 100	> 100	> 100	> 100	> 40	>4	–	solubility [10]: soluble
CN(C)CCCN1c2ccccc2Sc2ccc(Cl)cc21.Cl [CHLORPROMAZINE HYDROCHLORIDE]	–	–	–	–	–	–	–	–	Activity [11]: 57.7%
Cn1c(C(C)(C)OC(=O)Oc2ccccc2)cnc1[N+](=O)[O-]	100 (≈ 328 µM)	100 (≈ 328 µM)	10 (≈ 32.8 µM)	> 100	2 (≈ 6.55 µM)	–	0.28	1970	inhibition [12]: inactive; Activity [13]: inactive; Activity [14]: Toxic; Activity [15]: Toxic; Activity [16]: Toxic; Activity [17]: Toxic; Activity [18]: Toxic; Activity [19]: Toxic; Activity [20]: 15.5%; Activity [21]: 18.1%; inhibition [22]: Active; Activity [23]: Toxic; Activity [24]: Toxic
Cn1c(C(C)(C)OC(=O)Nc2ccccc2)cnc1[N+](=O)[O-]	> 100	> 100	3.1 (≈ 10.2 µM)	25 (≈ 82.2 µM)	100 (≈ 329 µM)	28.8	2.88	–	–
Cn1c(C(C)(C)OC(=O)c2ccccc2)cnc1[N+](=O)[O-]	100 (≈ 346 µM)	100 (≈ 346 µM)	3.1 (≈ 10.7 µM)	50 (≈ 173 µM)	> 100	16.2	1.62	–	–
